Source: ChEMBL document CHEMBL2203109, “3-Phenyl substituted 6,7-dimethoxyisoquinoline derivatives as FtsZ-targeting antibacterial agents” (Bioorg Med Chem, 2012)
≈ marks a conversion by molar mass, not a printed value. Calls of active or inactive are those of the source. No cut-off for these calls is given here.

Assays:
HEK293 = test: Cytotoxicity against human HEK293 cells at 10 uM after 4 days by MTT assay; format: cell-based; conditions: hek293, 96 h
Outline: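 MTT assay. HEK293 or MDCK cells kept at 37 °C, 5% CO2 in DMEM, seeded at 1500 cells per well. Continuous 4-day exposure to varying drug concentrations in triplicate wells, with a drug-free control. MTT read at end of day 4; IC50 determined.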

Enterococcus faecalis [1] = test: Antibacterial activity against log-phase vancomycin-sensitive Enterococcus faecalis ATCC 19433 assessed as growth inhibition after 24 hrs by broth microdilution method; format: functional; conditions: ATCC 19433, 24 h
Outline: (§1)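 CLSI broth microdilution. Log-phase bacteria at 10^5 CFU/mL with two-fold serial dilutions (64 to 0.031 μg/mL). S. aureus tested in cation-adjusted Mueller-Hinton broth; E. faecalis in brain–heart infusion broth. Aerobic incubation 24 h at 37 °C. OD600 read; MIC is the lowest concentration giving ≥90% growth inhibition.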

Staphylococcus aureus [2] = test: Antibacterial activity against log-phase methicillin-sensitive Staphylococcus aureus 8325-4 assessed as growth inhibition after 24 hrs by broth microdilution method; format: functional; conditions: 8325-4, 24 h; outline: as §1
[3] = target: T1, Cell division protein FtsZ (Staphylococcus aureus) (UniProt P0A031); test: Induction of Staphylococcus aureus FtsZ polymerization measured for 60 mins by microtiter plate-based light scattering assay
T1 sequence (whole entry): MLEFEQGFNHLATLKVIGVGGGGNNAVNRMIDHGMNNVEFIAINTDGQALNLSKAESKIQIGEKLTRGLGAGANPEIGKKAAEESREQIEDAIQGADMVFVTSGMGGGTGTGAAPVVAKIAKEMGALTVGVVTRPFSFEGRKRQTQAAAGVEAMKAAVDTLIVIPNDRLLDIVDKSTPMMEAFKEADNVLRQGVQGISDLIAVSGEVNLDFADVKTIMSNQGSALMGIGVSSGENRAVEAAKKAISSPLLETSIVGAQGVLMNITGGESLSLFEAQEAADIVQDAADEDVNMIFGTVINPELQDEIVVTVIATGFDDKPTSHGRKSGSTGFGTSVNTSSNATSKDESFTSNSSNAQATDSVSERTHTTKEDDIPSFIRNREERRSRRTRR
Outline: (§2)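 Turbidity assay. 10 μM SaFtsZ plus compound (0–40 μg/mL) in 50 mM Tris HCl pH 7.4, 50 mM KCl, 2 mM magnesium acetate, 5 mM CaCl2, pre-equilibrated 10 min at room temperature. Started by adding 1 mM GTP or FtsZ; A340 followed for 60 min at 25 °C. For polymer stability, 1 mM GDP added mid-run.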

[4] = target: T1, Cell division protein FtsZ (Staphylococcus aureus); test: Induction of Staphylococcus aureus FtsZ polymerization at 40 ug/ml measured for 60 mins by microtiter plate-based light scattering assay; outline: as §2
[5] = target: Tubulin beta chain (Sus scrofa) (UniProt P02554); test: Induction of pig MAP-rich beta-tubulin polymerization at 40 ug/ml measured for 60 mins by microtiter plate based light scattering assay
Outline: (§3)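 Porcine tubulin (70% β-tubulin, 30% MAPs) at 2 mg/mL with 1 mM GTP and compound in 80 mM PIPES NaOH pH 7.0, 2 mM MgCl2, 1 mM EGTA. A340 followed continuously at 37 °C for 60 min.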

Enterococcus faecalis [6] = test: Antibacterial activity against log-phase vancomycin-resistant Enterococcus faecalis ATCC 51575 assessed as growth inhibition after 24 hrs by broth microdilution method; format: functional; conditions: ATCC 51575, 24 h
Outline: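 CLSI broth microdilution in brain–heart infusion broth; log-phase bacteria at 10^5 CFU/mL, two-fold serial dilutions 64 to 0.031 μg/mL; 24 h aerobic incubation at 37 °C; OD600 read-out; MIC taken as lowest concentration inhibiting growth ≥90%.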

[7] = target: T1, Cell division protein FtsZ (Staphylococcus aureus); test: Residual Staphylococcus aureus GTPase activity assessed as inorganic phosphate release upon GTP hydrolysis at 40 ug/ml preincubated for 10 mins before substrate addition measured after 2 hrs by malachite green based colorimetric analysis
Staphylococcus aureus [8] = test: Antibacterial activity against log-phase methicillin-resistant Staphylococcus aureus ATCC 33591 assessed as growth inhibition after 24 hrs by broth microdilution method; format: functional; conditions: ATCC 33591, 24 h
Outline: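 CLSI broth microdilution; 10^5 CFU/mL log-phase bacteria in cation-adjusted Mueller-Hinton broth with 2% NaCl, two-fold serial dilutions from 64 to 0.031 μg/mL; aerobic incubation 24 h at 37 °C; growth read as OD600; MIC = lowest concentration giving ≥90% growth inhibition.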

[9] = target: Tubulin beta chain (Sus scrofa) (UniProt P02554); test: Induction of pig MAP-rich beta-tubulin polymerization at 25 ug/ml measured for 60 mins by microtiter plate based light scattering assay; outline: as §3
[10] = target: T2, Cell division protein FtsZ (Staphylococcus aureus, UniProt P0A031); test: Binding affinity to Staphylococcus aureus FtsZ expressed in Escherichia coli cells assessed as dissociation constant by fluorescence spectroscopy
T2 sequence (P0A031 whole entry): T1 sequence (whole entry)
Outline: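 Recombinant SaFtsZ from E. coli titrated stepwise into compound (7 or 10 μM) in 50 mM Tris HCl pH 7.4, 50 mM KCl, 2 mM magnesium acetate. After 3 min equilibration per addition, emission scanned 510–370 nm and buffer-only titration background subtracted. Kd obtained by fitting intensity changes to a 1:1 binding model.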

[11] = target: T1, Cell division protein FtsZ (Staphylococcus aureus); test: Induction of Staphylococcus aureus FtsZ polymerization at 40 ug/ml measured for 60 mins by microtiter plate-based light scattering assay in presence of GTP
[12] = target: T1, Cell division protein FtsZ (Staphylococcus aureus); test: Induction of Staphylococcus aureus GTPase activity assessed as inorganic phosphate release upon GTP hydrolysis at less than 40 ug/ml preincubated for 10 mins before substrate addition measured after 2 hrs by malachite green based colorimetric analysis
Outline: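 S. aureus FtsZ expressed in E. coli, 10 μM, with DMSO or compound (0.1–200 μg/mL) in 50 mM Tris HCl pH 7.4, 50 mM KCl, 2 mM Mg acetate, 5 mM CaCl2; duplicate reactions. After 10 min room-temperature pre-equilibration, 250 μM GTP added, 2 h at 37 °C. Pi by malachite green, A620, phosphate standard curve; expressed as percent of vehicle.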

[13] = target: Tubulin beta chain (Sus scrofa) (UniProt P02554); conditions: 10 ug/ml

Tubulin beta chain (Sus scrofa), sequence (P02554 whole entry): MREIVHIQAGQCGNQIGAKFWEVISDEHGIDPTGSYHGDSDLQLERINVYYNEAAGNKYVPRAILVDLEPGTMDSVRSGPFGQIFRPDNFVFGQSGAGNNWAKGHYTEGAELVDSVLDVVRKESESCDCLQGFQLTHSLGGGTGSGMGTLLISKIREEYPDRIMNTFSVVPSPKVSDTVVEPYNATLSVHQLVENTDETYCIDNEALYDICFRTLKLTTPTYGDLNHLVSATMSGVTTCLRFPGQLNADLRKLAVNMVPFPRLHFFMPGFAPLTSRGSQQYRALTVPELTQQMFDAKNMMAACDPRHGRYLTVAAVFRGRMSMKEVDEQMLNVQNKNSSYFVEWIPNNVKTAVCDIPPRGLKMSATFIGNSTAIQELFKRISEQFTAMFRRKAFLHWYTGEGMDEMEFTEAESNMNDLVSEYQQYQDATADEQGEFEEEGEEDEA

COc1cc2cc(-c3cccc(C(C)(C)C)c3)nc(CN=C(N)N)c2cc1OC
Activity (HEK293): Non-toxic
MIC90 (Enterococcus faecalis [1]): 16 µg/mL (≈ 40.8 µM)
MIC90 (Staphylococcus aureus [2]): 4 µg/mL (≈ 10.2 µM)
Activity [3]: Dose-dependent effect
Activity [4]: Active
Activity [5]: inactive
MIC90 (Enterococcus faecalis [6]): 16 µg/mL (≈ 40.8 µM)
residual activity [7]: 60.4%
MIC90 (Staphylococcus aureus [8]): 8 µg/mL (≈ 20.4 µM)

CC(=O)O[C@H]1C(=O)[C@@]2(C)[C@H]([C@H](OC(=O)c3ccccc3)[C@]3(O)C[C@H](OC(=O)[C@H](O)[C@@H](NC(=O)c4ccccc4)c4ccccc4)C(C)=C1C3(C)C)[C@]1(OC(C)=O)CO[C@@H]1C[C@@H]2O
Activity [9]: Active

COc1cc2cc(-c3cccc(-c4ccc(C(C)(C)C)cc4)c3)[n+](C)c(C)c2cc1OC.[I-]
Kd [10]: 5.4 µM
MIC90 (Enterococcus faecalis [1]): 8 µg/mL
MIC90 (Staphylococcus aureus [2]): 1 µg/mL
Activity [3]: Dose-dependent effect
Activity [4]: Active
Activity [5]: inactive
Activity [11]: Active
MIC90 (Enterococcus faecalis [6]): 8 µg/mL
residual activity [7]: 14.9%
MIC90 (Staphylococcus aureus [8]): 8 µg/mL

COc1cc2cc(-c3cccc(-c4ccc(-c5ccccc5)cc4)c3)[n+](C)c(C)c2cc1OC.[I-]
Kd [10]: 2 µM
MIC90 (Enterococcus faecalis [1]): 4 µg/mL
MIC90 (Staphylococcus aureus [2]): 1 µg/mL
Activity [3]: Dose-dependent effect
Activity [4]: Active
MIC90 (Enterococcus faecalis [6]): 8 µg/mL
residual activity [7]: 30.2%
MIC90 (Staphylococcus aureus [8]): 2 µg/mL

COc1cc2cc(-c3cccc(C(C)(C)C)c3)nc(C/N=C(/C)N)c2cc1OC
MIC90 (Enterococcus faecalis [1]): 16 µg/mL (≈ 40.9 µM)
MIC90 (Staphylococcus aureus [2]): 8 µg/mL (≈ 20.4 µM)
Activity [3]: Dose-dependent effect
Activity [4]: Active
MIC90 (Enterococcus faecalis [6]): 16 µg/mL (≈ 40.9 µM)
residual activity [7]: 64.8%
MIC90 (Staphylococcus aureus [8]): 8 µg/mL (≈ 20.4 µM)
Activity [12]: Active

COc1cc2cc(-c3cccc(-c4ccccc4)c3)nc(CCN=C(N)N)c2cc1OC
Activity (HEK293): Non-toxic
MIC90 (Enterococcus faecalis [1]): 8 µg/mL (≈ 18.8 µM)
MIC90 (Staphylococcus aureus [2]): 2 µg/mL (≈ 4.69 µM)
Activity [3]: Dose-dependent effect
Activity [4]: Active
MIC90 (Enterococcus faecalis [6]): 8 µg/mL (≈ 18.8 µM)
residual activity [7]: 56%
MIC90 (Staphylococcus aureus [8]): 2 µg/mL (≈ 4.69 µM)
Activity [12]: Active

COC(=O)Nc1nc2cc(C(=O)c3cccs3)ccc2[nH]1
inhibition [13]: Active
